According to paper PMC7080202 (Medicinal Chemistry Research, 2013):
“Also recorded” adds a separate entry of the source. Where two headings read alike, the source gives them in different places.

Assays:
[1] = tested on: Cytomegalovirus Davis strain; test: microbe, parasite or virus in culture; assay type: cell-based; settings: Human betaherpesvirus 5, HEL, read-out: EC50 Cytomegalovirus Davis strain
[2] = tested on: Herpes simplex virus-1 (KOS); test: microbe, parasite or virus in culture; assay type: cell-based, herpes simplex virus type 1; settings: Human alphaherpesvirus 1, HEL, read-out: EC50 Herpes simplex virus-1 (KOS)
[3] = tested on: Herpes simplex virus-2 (G); test: microbe, parasite or virus in culture; assay type: cell-based, herpes simplex virus type 2; settings: Human alphaherpesvirus 2, HEL, read-out: EC50 Herpes simplex virus-2 (G)
[4] = tested on: Vaccinia virus; test: microbe, parasite or virus in culture; assay type: cell-based; settings: Orthopoxvirus vaccinia, HEL, read-out: EC50 Vaccinia virus
[5] = tested on: Vesicular stomatitis virus; test: microbe, parasite or virus in culture; assay type: cell-based; settings: Vesicular stomatitis virus, HEL, read-out: EC50 Vesicular stomatitis virus
[6] = tested on: Herpes simplex virus-1TK-KOS ACV^r; test: microbe, parasite or virus in culture; assay type: cell-based, herpes simplex virus type 1; settings: Human alphaherpesvirus 1, HEL, read-out: EC50 Herpes simplex virus-1TK-KOS ACV^r
[7] = tested on: Feline herpes virus; test: Antiviral CPE assay, feline herpes virus in CRFK cells; assay type: cell-based; settings: CRFK, read-out: EC50 Feline herpes virus
[8] = tested on: Coxsackie virus B4; test: microbe, parasite or virus in culture; assay type: cell-based; settings: Enterovirus B, B4, HeLa, read-out: Antiviral activity EC50 Coxsackie virus B4
[9] = tested on: Para-influenza-3 virus; test: organism not typed; assay type: cell-based, parainfluenza-3 virus; settings: Vero, read-out: Antiviral activity EC50 Para-influenza-3 virus
[10] = tested on: Reovirus-1; test: organism not typed; assay type: cell-based; settings: Vero, read-out: Antiviral activity EC50 Reovirus-1
[11] = tested on: Sindbis virus; test: microbe, parasite or virus in culture; assay type: cell-based; settings: Sindbis virus, Vero, read-out: Antiviral activity EC50 Sindbis virus
[12] = tested on: Coxsackie virus B4; test: microbe, parasite or virus in culture; assay type: cell-based; settings: Enterovirus B, B4, Vero, read-out: Antiviral activity EC50 Coxsackie virus B4
[13] = tested on: Punta Toro virus; test: microbe, parasite or virus in culture; assay type: cell-based; settings: Punta Toro virus, Vero, read-out: Antiviral activity EC50 Punta Toro virus
[14] = tested on: Influenza B; test: Anti-influenza virus activity, influenza B in MDCK cells; assay type: cell-based, influenza B virus B/Hong Kong/5/72; settings: Influenza B virus, MDCK
[15] = tested on: Human embryonic lung cell cultures; test: Cytotoxicity; assay type: cell-based
Method in brief: (§1)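 Cell cultures incubated with varying concentrations of test compound, then examined by microscopy. MCC is the lowest concentration that causes a microscopically detectable alteration of normal cell morphology. HEL, Vero and HeLa lines were monitored regularly for mycoplasma and found free of it.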

[16] = tested on: Crandell-Rees feline kidney cells; test: Cytotoxicity; assay type: cell-based
[17] = tested on: HeLa cell cultures; test: Cytotoxicity; assay type: cell-based
Method in brief: as §1

[18] = tested on: Vero cell cultures; test: Cytotoxicity; assay type: cell-based
Method in brief: as §1

[19] = tested on: MDCK cells; settings: microscopically detectable alteration of normal cell morphology
[20] = in vitro; settings: dog
[21] = tested on: mouse-skin papillomas induced by DMBA and TPA; test: Two-stage mouse-skin carcinogenesis test; assay type: in vivo
Method in brief: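 Specific pathogen-free female ICR mice, 6 weeks old, about 30 g, 15 per group, kept at 24 ± 2 °C. Shaved backs were initiated with DMBA (100 μg, 390 nmol) in 0.1 ml acetone. One week later, TPA (1 μg, 1.7 nmol) in acetone was applied twice weekly. Test compound (85 nmol) in 0.1 ml acetone was applied topically 1 h before each TPA. Papillomas were scored weekly for 20 weeks as % mice bearing papillomas and mean papillomas per mouse.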

[22] = tested on: Influenza A H1N1 subtype; test: Anti-influenza virus activity, influenza A H1N1 in MDCK cells; assay type: cell-based, influenza A virus A/Puerto Rico/8/34 (H1N1); settings: H1N1, H3N2 and influenza B; below the non-toxic concentration of 100 µM
[23] = read-out: Antiviral EC50 Influenza B MTS
[24] = read-out: Antiviral EC50 Influenza B Visual CPE score

Row | SMILES | EC50 [1] [µM] | EC50 [2] [µM] | EC50 [3] [µM] | EC50 [4] [µM] | EC50 [5] [µM] | EC50 [6] [µM] | EC50 [7] [µM] | EC50 [8] [µM] | EC50 [11] [µM] | EC50 [12] [µM] | EC50 [14, 23] [µM] | EC50 [14, 24] [µM] | Minimum cytotoxic concentration [15] [µM] | Minimum cytotoxic concentration [16] [µM] | Minimum cytotoxic concentration [17] [µM] | Minimum cytotoxic concentration [18] [µM] | Cytotoxicity Minimum cytotoxic concentration [19] | CC50 [20] [µM] | other results
1 | O=C1/C(=N\NC(=S)NN=Cc2ccccc2)c2ccccc2N1Cc1ccccc1 [4g, 3-{[(3Z)-1-benzyl-2-oxo-2,3-dihydro-1H-indol-3-ylidene]amino}-1-[(phenylmethylidene)amino]thiourea] | > 100 | > 100 | > 100 | > 100 | > 100 | > 100 | > 100 | > 20 | > 100 | > 100 | > 100 | > 100 | ≥100 | ≥100 | 100 | >100 | >100 | > 100 | EC50 [9]: > 100 µM; EC50 [10]: > 100 µM; EC50 [13]: > 100 µM
2 | O=C(N/N=C1\C(=O)Nc2ccccc21)N/N=C1\C(=O)Nc2ccccc21 [6a, 1,3-Bis({[(3Z)-2-oxo-2,3-dihydro-1H-indol-3-ylidene]amino})urea] | > 100 | > 100 | > 100 | > 100 | > 100 | > 100 | > 100 | > 100 | – | – | > 100 | > 100 | ≥100 | >100 | >100 | 100 | >100 | > 100 | –
3 | O=C(N/N=C1\C(=O)Nc2ccc(Cl)cc21)N/N=C1\C(=O)Nc2ccc(Cl)cc21 [6b, 1,3-Bis({[(3Z)-5-chloro-2-oxo-2,3-dihydro-1H-indol-3-ylidene]amino})urea] | > 20 | > 100 | > 100 | > 100 | > 100 | > 100 | 19.7 | > 100 | > 20 | > 20 | > 100 | > 100 | 100 | >100 | >100 | 100 | >100 | > 100 | EC50 [9]: > 20 µM; EC50 [10]: > 20 µM; EC50 [13]: > 20 µM; chemoprevention / anti-tumor promoting activity (in words) ([21]; 85 nmol topical): moderate protection; papillomas/mouse ([21]; 85 nmol topical, 10 weeks of promotion): 1.2 papillomas/mouse; papillomas/mouse ([21]; 85 nmol topical, 15 weeks of promotion): 3.9 papillomas/mouse; percentage of papillomas (mice with papillomas) ([21]; 85 nmol topical, after week 17): 100%; papillomas/mouse ([21]; 85 nmol topical, week 20): 6.1 papillomas/mouse
4 | Cc1ccc2c(c1)/C(=N/NC(=O)N/N=C1\C(=O)Nc3ccc(C)cc31)C(=O)N2 [6c, 1,3-Bis({[(3Z)-5-methyl-2-oxo-2,3-dihydro-1H-indol-3-ylidene]amino})urea] | > 100 | > 100 | > 100 | > 100 | > 100 | > 100 | 55.1 | > 100 | > 20 | > 20 | > 20 | > 20 | >100 | >100 | >100 | 100 | ≥20 | 46 | EC50 [9]: > 20 µM; EC50 [10]: > 20 µM; EC50 [13]: > 20 µM; chemoprevention / anti-tumor promoting activity (in words) ([21]; 85 nmol topical): highest chemoprevention activity; also recorded: stronger chemoprevention activity; percentage of papilloma-bearing mice ([21]; 85 nmol topical before each TPA, during weeks 10–15): 40–70%; percentage of papilloma-bearing mice ([21]; 85 nmol topical, week 18): 90%; papillomas/mouse ([21]; 85 nmol topical, week 20): 5.1 papillomas/mouse; percentage of papilloma-bearing mice ([21]; 85 nmol topical, week 20): 100%
5 | O=C1Nc2ccccc2/C1=N/NC(=S)N/N=C1\C(=O)Nc2ccccc21 [6e, 1,3-Bis({[(3Z)-2-oxo-2,3-dihydro-1H-indol-3-ylidene]amino})thiourea] | > 20 | > 100 | > 100 | > 100 | > 100 | > 100 | > 100 | > 100 | – | – | 48 ± 31 | 39 ± 5.5 | 100 | >100 | >100 | 100 | >100 | > 100 | anti-influenza activity (in words) [22]: some activity
6 | Nc1ncnc2c1ncn2C[C@H](O)CO [(S)-DHPA, reference compound] | – | – | – | – | – | – | – | > 250 | > 250 | > 250 | – | – | – | – | >250 | >250 | – | – | EC50 [9]: > 250 µM; EC50 [10]: > 250 µM; EC50 [13]: > 250 µM
7 | Nc1nc2c(ncn2COCCO)c(=O)[nH]1 [Acyclovir, reference compound] | – | 0.4 | 0.2 | > 250 | > 250 | 22 | – | – | – | – | – | – | – | – | – | – | – | – | –
8 | NC12CC3CC(CC(C3)C1)C2 [Amantadine, reference compound] | – | – | – | – | – | – | – | – | – | – | > 200 | > 200 | – | – | – | – | >200 | > 200 | –
9 | O=c1[nH]c(=O)n([C@H]2C[C@H](O)[C@@H](CO)O2)cc1/C=C/Br [Brivudin, reference compound] | – | 0.04 | 112 | 4 | > 250 | 50 | – | – | – | – | – | – | >300 | – | – | – | – | – | –
10 | Nc1ccn(C[C@@H](CO)OCP(=O)(O)O)c(=O)n1 [Cidofovir, reference compound] | 0.78 ± 0.49 | 2 | 1 | 22 | > 250 | 0.9 | – | – | – | – | – | – | >300 | – | – | – | – | – | –
11 | Nc1nc(O)c2ncn(COC(CO)CO)c2n1 [Ganciclovir, reference compound] | 5.5 ± 2.36 | 0.02 | 0.01 | > 100 | > 100 | 4 | 1.4 | – | – | – | – | – | >350 | >100 | – | – | – | – | –
12 | CCC(CC)O[C@@H]1C=C(C(=O)O)C[C@H](N)[C@H]1NC(C)=O [Oseltamivir carboxylate, reference compound] | – | – | – | – | – | – | – | – | – | – | 2.5 ± 0.7 | 6.7 ± 5.3 | – | – | – | – | >100 | > 100 | –
13 | NC(=O)c1ncn([C@@H]2O[C@H](CO)[C@@H](O)[C@H]2O)n1 [Ribavirin, reference compound] | – | – | – | – | – | – | – | 112 | > 250 | 250 | 2.45 ± 0.25 | 2.4 ± 1.6 | – | – | >250 | >250 | >100 | – | –
14 | CC(N)C12CC3CC(CC(C3)C1)C2 (centres unmarked) [Rimantadine, reference compound] | – | – | – | – | – | – | – | – | – | – | > 200 | > 200 | – | – | – | – | >200 | > 200 | –
